Our source for the inhibition values is PubChem BioAssay AID652011 (Sanford-Burnham Center for Chemical Genomics, 2013).

One may read the inhibition as the relative decrease from the control value, in per cent.

Values joined by “and” are separate entries in the source; they are usually repeats but may differ in a detail not shown here. Equal values may be shown once.

Hypoxia-inducible factor 1-alpha (Homo sapiens), sequence (Q16665 whole entry, looked up): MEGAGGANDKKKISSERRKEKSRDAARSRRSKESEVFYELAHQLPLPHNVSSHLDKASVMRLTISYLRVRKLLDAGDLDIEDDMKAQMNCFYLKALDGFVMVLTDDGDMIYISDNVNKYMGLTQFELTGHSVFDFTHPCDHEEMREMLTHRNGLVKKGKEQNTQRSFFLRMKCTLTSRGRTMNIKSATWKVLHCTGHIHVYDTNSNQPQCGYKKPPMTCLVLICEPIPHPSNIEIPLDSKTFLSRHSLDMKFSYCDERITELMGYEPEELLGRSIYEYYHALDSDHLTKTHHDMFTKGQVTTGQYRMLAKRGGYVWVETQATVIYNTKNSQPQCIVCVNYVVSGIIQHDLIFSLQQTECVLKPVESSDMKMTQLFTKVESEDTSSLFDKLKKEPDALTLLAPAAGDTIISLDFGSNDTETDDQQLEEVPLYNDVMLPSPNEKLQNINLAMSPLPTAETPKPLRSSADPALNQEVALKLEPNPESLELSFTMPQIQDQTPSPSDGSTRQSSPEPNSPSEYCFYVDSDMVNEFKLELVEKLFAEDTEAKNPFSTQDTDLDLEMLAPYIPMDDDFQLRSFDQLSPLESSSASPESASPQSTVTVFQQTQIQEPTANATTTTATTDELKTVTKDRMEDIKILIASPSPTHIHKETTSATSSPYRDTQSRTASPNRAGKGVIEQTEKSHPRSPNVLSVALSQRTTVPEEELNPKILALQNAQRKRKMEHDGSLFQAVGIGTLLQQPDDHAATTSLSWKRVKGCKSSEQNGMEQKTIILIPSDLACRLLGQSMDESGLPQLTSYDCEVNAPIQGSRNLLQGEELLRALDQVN

This assay addresses Hypoxia-inducible factor 1-alpha (Homo sapiens) (UniProt Q16665). The assay can be described thus: HIF reporter inhibition across pancreatic and renal lines – cell-based, luminescence, MIAPaCa-2, 786-0, panel, SAR follow-up (AID 652011). The settings on record: MIAPaCa-2/PANC HIF reporter, luciferase luminescence, desferoxamine, overnight, HIF1a, run 1; at 99 µM (top of the series). An outline of the steps: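 Reagent: Desferoxamine added before compound | Doses: Compounds from 10 mM and 0.3125 mM stocks, 1% DMSO final | Times: Overnight seeding and compound exposure, 37 °C, 5% CO2, 10-min detection | Measured by: One-Glo luciferase luminescence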
Turning to `CC(C)(C)c1ccc(-c2noc(CCC(=O)N3CCCCC3)n2)cc1`, the inhibition is 102%.
The result for `CNC(=O)CCc1nc(-c2ccc(C(C)C)cc2)no1` reads -38.5%.
The result for `CC(C)(C)c1ccc(-c2noc(CCC(=O)NC3CCCCC3)n2)cc1` reads 41.6%; that for `CCc1ccc(-c2noc(CCC(=O)NC)n2)cc1`, -61.6%.
The result for `CC(C)(C)c1ccc(-c2noc(CCC(=O)O)n2)cc1` reads 94.7%; that for `CCCCc1ccc(-c2noc(CCC(=O)NC(C)(C)C)n2)cc1`, 86.1%; that for `CNC(=O)CCc1nc(-c2ccc(C)cc2)no1`, 8.42%.
Turning to `CCCCc1ccc(-c2noc(CCC(=O)NCC)n2)cc1`, the inhibition was -6.32%.
The result for `CCc1ccc(-c2noc(CCC(=O)NC3CC3)n2)cc1` reads -66.8%.
The result for `CCC(C)NC(=O)CCc1nc(-c2ccccc2)no1` (stereo unspecified) reads -33.5%; that for `O=C(CCc1nc(-c2ccccc2)no1)NC1CC1`, -33.5%; that for `CCNC(=O)CCc1nc(-c2ccc(C(C)(C)C)cc2)no1`, -11.3% and -13.8%.
The result for `CCNC(=O)CCc1nc(-c2cccc(C)c2)no1` reads -31.4%; that for `C=CCNC(=O)CCc1nc(-c2ccc(C(C)(C)C)cc2)no1`, -8.77%; that for `CNC(=O)CCc1nc(-c2ccc(F)cc2)no1`, -42.8%.
As for `CCNC(=O)CCc1nc(-c2cccc(F)c2)no1`, the inhibition is -22%.
The result for `CC(C)(C)NC(=O)CCc1nc(-c2ccc(C(C)(C)C)cc2)no1` reads 84.3%; that for `CCc1ccc(-c2noc(CCC(=O)NC(C)(C)C)n2)cc1`, -38.3%; that for `CC(C)(C)c1ccc(-c2noc(CCC(=O)NC3CC3)n2)cc1`, -50.8%.
The result for `CCCNC(=O)CCc1nc(-c2ccc(C(C)(C)C)cc2)no1` reads -1.08%; that for `CC(C)(C)c1ccc(-c2noc(CCC(=O)NC3CCC3)n2)cc1`, 31.6%.
Turning to `CCOc1ccc(-c2noc(CCC(=O)NC)n2)cc1`, the inhibition was -41.9%.
The result for `CCOc1ccc(-c2noc(CCC(=O)O)n2)cc1` reads 73.4%.
The result for `CCCCc1ccc(-c2noc(CCC(=O)NC3CC3)n2)cc1` reads 2.18%; that for `CC(C)(C)c1ccc(-c2noc(CCC(=O)NCc3ccco3)n2)cc1`, 86.8% and 85.5%.
The result for `CC(C)(C)c1ccc(-c2noc(CCC(=O)NC3CCCC3)n2)cc1` reads 70.1%.
Regarding `CNC(=O)CCc1nc(-c2ccc(Cl)cc2)no1`, the inhibition is -25.6%.
The result for `CCN(CC)C(=O)CCc1nc(-c2ccc(C(C)(C)C)cc2)no1` reads -20.8% and 47.7%.
The result for `CCNC(=O)CCc1nc(-c2ccccc2C)no1` reads -25.2%; that for `CNC(=O)CCc1nc(-c2ccccc2)no1`, -13.3% and 12%; that for `CCC(C)NC(=O)CCc1nc(-c2ccc(C(C)(C)C)cc2)no1` (stereo unspecified), -78.9%.
